Laboratory results taken from ChEMBL document CHEMBL1140566, “Discovery of novel isoxazolines as anti-tuberculosis agents” (Bioorg Med Chem Lett, 2007).
≈ marks a conversion by molar mass, not a printed value.

How the values were obtained:
[1] = Solubility at pH 7.4 by shake-flask method; type: physicochemical; conditions: buffer
Method in brief: (§1)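 Aqueous solubility was determined by a miniaturized shake-flask method at pH 6.0 and at pH 7.4, reported in mg/L.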

[2] = Solubility at pH 6.0 by shake-flask method; type: physicochemical; conditions: buffer; method in brief: as §1
[3] = Protein binding in rat; type: ADME, organism-based; conditions: plasma, read-out: PB (converted)
Method in brief: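 Plasma protein binding was measured by equilibrium dialysis in RED devices and reported as percent bound.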

[4] = system: Mycobacterium tuberculosis; experiment: Antituberculosis activity against Mycobacterium tuberculosis by microbroth dilution method; type: functional
Method in brief: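 M. tuberculosis susceptibility was measured by microbroth dilution and reported as MIC90 in μg/mL.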

[5] = Stability in rat liver microsomes after 90 mins; type: ADME, Microsome; conditions: read-out: Stability
Method in brief: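 Compounds were incubated with pooled rat liver microsomes and loss of parent was monitored. Intact parent was quantified by LC-MS/MS and reported as % remaining at 90 min.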

[6] = Bioavailability in rat at 100 mg/kg, po; type: ADME, organism-based; conditions: in vivo
Method in brief: (§2)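 Rats were given single doses at 10 mg/kg intravenously or 100 mg/kg orally. Half-life, AUC to infinity (μg·hr/L), volume of distribution (L/kg) and clearance (L/hr/kg) were derived for each route. Oral bioavailability was calculated relative to the IV dose.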

[7] = Half life in rat at 100 mg/kg, po; type: ADME, organism-based; parameters: dose 100 mg/kg, route oral; conditions: in vivo; method in brief: as §2
[8] = Clearance in rat at 100 mg/kg, po; type: ADME, organism-based; parameters: dose 100 mg/kg, route oral; conditions: in vivo; method in brief: as §2
[9] = system: Mycobacterium tuberculosis; experiment: Antituberculosis activity in Mycobacterium tuberculosis infected rat assessed as reduction of colony formation; type: functional
[10] = Volume of distribution in rat at 10 mg/kg, iv; type: ADME, organism-based; parameters: dose 10 mg/kg, route intravenous; conditions: in vivo; method in brief: as §2
[11] = Clearance in rat at 10 mg/kg, iv; type: ADME, organism-based; parameters: dose 10 mg/kg, route intravenous; conditions: in vivo; method in brief: as §2
[12] = AUC (0 to infinity) in rat at 10 mg/kg, iv; type: ADME, organism-based; parameters: time infinity, dose 10 mg/kg, route intravenous; conditions: plasma; method in brief: as §2
[13] = Half life in rat at 10 mg/kg, iv; type: ADME, organism-based; parameters: dose 10 mg/kg, route intravenous; conditions: in vivo; method in brief: as §2
Rattus norvegicus = experiment: Volume of distribution in rat at 100 mg/kg, po; type: ADME, organism-based; parameters: dose 100 mg/kg, route oral; conditions: in vivo; method in brief: as §2
[14] = AUC (0 to infinity) in rat at […]; type: ADME, organism-based; parameters: time infinity; conditions: plasma

SMILES | solubility thermodynamic [2] | fraction unbound [3] | MIC90 [4] | remaining at 1.5 h [5] | Log10 cfu [9] | other results
O=[N+]([O-])c1ccc(C2=NOC(c3ccc(N4CCCCC4)cc3)C2)o1 (stereo not given) | 0.017 µg/mL (≈ 0.0498 µM) | 0.012 | 1.56 ng/mL (≈ 0.00457 µM) | 6% |  | Solubility [1]: 0.014 µg/mL (≈ 0.041 µM)
CCCC1=NOC(c2ccc(N3CCN(Cc4ccccc4)CC3)cc2)C1 (stereo not given) |  |  | > 200000 ng/mL |  |  | 
CCOC(=O)C1=NOC(c2ccc(N3CCN(Cc4ccccc4)CC3)cc2)C1 (stereo not given) |  |  | 1560 ng/mL (≈ 3.96 µM) |  |  | 
O=[N+]([O-])c1ccc(C2=NOC(c3ccc(N4CCN(Cc5ccccc5)CC4)cc3)C2)o1 (stereo not given) | 3.34 µg/mL (≈ 7.72 µM) | 0.001 | 0.05 ng/mL (≈ 0.000116 µM) | 31% | 0.64 | solubility thermodynamic [1]: 0.236 µg/mL (≈ 0.546 µM); bioavailability [6]: 34.5%; half-life [7]: 4.2 h; CL/F [8]: 26.3 mL/min/kg; Vd [10]: 2 L/kg; clearance [11]: 8.83 mL/min/kg; AUC(0-inf) [12]: 19100 ng·h/mL; half-life [13]: 2.6 h; Vd (Rattus norvegicus): 9.3 L/kg; AUC(0-inf) [14]: 65900 ng·h/mL
CCOC(=O)N1CCN(c2ccc(C3CC(c4ccc([N+](=O)[O-])o4)=NO3)cc2)CC1 (stereo not given) | 4 µg/mL (≈ 9.65 µM) | 0.01 | 0.1 ng/mL (≈ 0.000241 µM) | 12% | 0.59 | solubility thermodynamic [1]: 3.6 µg/mL (≈ 8.69 µM)
CC(C)NC(=O)N1CCN(c2ccc(C3CC(c4ccc([N+](=O)[O-])o4)=NO3)cc2)CC1 (stereo not given) | 27.7 µg/mL (≈ 64.8 µM) | 0.027 | 0.2 ng/mL (≈ 0.000468 µM) | 26% | 0.83 | solubility thermodynamic [1]: 20 µg/mL (≈ 46.8 µM)
O=[N+]([O-])c1ccc(C2=NOC(c3ccc(N4CCN(Cc5ccccc5)CC4)cc3)C2)cc1 (stereo not given) |  |  | > 200000 ng/mL |  |  | 
CC(C)(C)OC(=O)N1CCN(c2ccc(C3CC(c4ccc([N+](=O)[O-])o4)=NO3)cc2)CC1 (stereo not given) |  |  | 0.1 ng/mL (≈ 0.000226 µM) |  |  | 
c1ccc(CN2CCN(c3ccc(C4CC(c5ccncc5)=NO4)cc3)CC2)cc1 (stereo not given) |  |  | 50000 ng/mL (≈ 125 µM) |  |  | 
c1ccc(CN2CCN(c3ccc(C4CC(c5ccccn5)=NO4)cc3)CC2)cc1 (stereo not given) |  |  | > 200000 ng/mL |  |  | 
NNC(=O)c1ccncc1 [ISONIAZID] |  |  | 25 ng/mL (≈ 0.182 µM) |  | 3.98 | 
